We go through 7 molecules from ChEMBL document CHEMBL3813601, “Structure-Based Inhibitor Design for Evaluation of a CYP3A4 Pharmacophore Model” (J Med Chem, 2016).

What all share (format): ADME
Data set [1] addresses T1, Cytochrome P450 3A4 (Homo sapiens, UniProt P08684). In words: Binding affinity to C-terminal four-histidine tagged human CYP3A4delta3 to 24 residues expressed in Escherichia coli assessed as spectral dissociation constant by spectrophotometric method. The essentials: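 Equilibrium titration of CYP3A4 in 50 mM phosphate pH 7.4 with 20% glycerol and 1 mM DTT. Ligand added in small aliquots from DMSO stock, final DMSO <2%. Absorbance spectra recorded. Ks obtained from one- or two-site saturation fit of absorbance change versus ligand concentration.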

In data set [2] the target is T1, Cytochrome P450 3A4. In words: Binding affinity to C-terminal four-histidine tagged human CYP3A4delta3 to 24 residues expressed in Escherichia coli assessed as rate constant for first phase. The essentials: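 Stopped-flow mixing of 2 μM CYP3A4 with varied ligand concentrations, room temperature, 50 mM phosphate pH 7.4. Absorbance followed at 409–411 or 427–428 nm depending on ligand. Fast-phase rate constant taken at saturating ligand concentration.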

Data set [3] addresses T1, Cytochrome P450 3A4. In words: Binding affinity to C-terminal four-histidine tagged human CYP3A4delta3 to 24 residues expressed in Escherichia coli assessed as change in melting temperature at 10 uM by spectrophotometric method.
In data set [4] the target is T1, Cytochrome P450 3A4. In words: Inhibition of C-terminal four-histidine tagged human CYP3A4delta3 to 24 residues expressed in Escherichia coli assessed as 7-benzyloxy-4-(trifluoromethyl)coumarin O-debenzylation pretreated 2 mins followed by NADPH addition by fluorometric method in presence of rat cytochrome P450 reductase. The method, boiled down: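 Reconstituted system at room temperature in 100 mM phosphate pH 7.4 with catalase and superoxide dismutase (2 units/mL each). 1 μM CYP3A4 and 1 μM rat CPR preincubated 1 h at room temperature, then diluted 20-fold in assay buffer just before measurement. BFC (50 μM) and varying compound concentrations added 2 min before starting with 100 μM NADPH. O-debenzylation read fluorometrically; IC50 = half-maximal inactivation.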

T1 sequence (P08684 whole entry, the tested form may be a part): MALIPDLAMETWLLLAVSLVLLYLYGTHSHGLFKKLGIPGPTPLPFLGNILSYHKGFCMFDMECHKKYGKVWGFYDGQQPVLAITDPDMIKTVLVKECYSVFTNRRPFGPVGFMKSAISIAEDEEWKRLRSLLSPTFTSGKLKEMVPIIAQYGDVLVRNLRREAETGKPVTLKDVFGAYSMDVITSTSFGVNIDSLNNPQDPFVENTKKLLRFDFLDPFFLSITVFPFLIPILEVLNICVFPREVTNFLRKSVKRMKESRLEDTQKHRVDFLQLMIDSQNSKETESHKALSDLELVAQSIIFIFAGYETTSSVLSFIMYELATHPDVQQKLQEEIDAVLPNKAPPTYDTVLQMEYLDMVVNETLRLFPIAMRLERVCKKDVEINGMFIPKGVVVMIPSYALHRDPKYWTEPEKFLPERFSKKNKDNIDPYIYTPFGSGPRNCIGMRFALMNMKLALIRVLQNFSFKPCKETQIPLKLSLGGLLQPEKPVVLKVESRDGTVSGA

For orientation: Kd means a measure of binding affinity in units of concentration. The term IC50 denotes the concentration at which inhibition is half-maximal. Regarding `CC(C)(C)OC(=O)N[C@H](CSCCC(=O)NCc1cccnc1)Cc1ccccc1`, the Kd at Cytochrome P450 3A4 [1] was found to be 0.9 µM. Moreover, at Cytochrome P450 3A4 [2], the K was 1.7 s⁻¹. Further, the deltaTm on Cytochrome P450 3A4 [3] is -1 °C. Besides, the concentration for half-maximal inhibition (IC50) on Cytochrome P450 3A4 [4] was 0.52 µM.
On to `c1ccncc1` [PYRIDINE], for which the K at Cytochrome P450 3A4 [2] worked out at 0.5 s⁻¹. The deltaTm on Cytochrome P450 3A4 [3] came to 0 °C.
Take `NCCCCCC(=O)NCc1cccnc1`: the Kd at Cytochrome P450 3A4 [1] turned out to be 10 µM. Also, the K at Cytochrome P450 3A4 [2] came out at 0.8 s⁻¹. Further, at Cytochrome P450 3A4 [3], the deltaTm is -0.2 °C. For the same molecule, on Cytochrome P450 3A4 [4], the IC50 was found to be 1000 µM.
Regarding `CC(C)(C)OC(=O)N[C@H](CSCCC(=O)NCc1cccnc1)Cc1c[nH]c2ccccc12`, at Cytochrome P450 3A4 [1], the Kd worked out at 0.5 µM. In addition, the K at Cytochrome P450 3A4 [2] came to 8 s⁻¹. On Cytochrome P450 3A4 [3], the deltaTm is 0.2 °C. For the same molecule, on Cytochrome P450 3A4 [4], the IC50 is 0.21 µM.
As for `CC(C)(C)OC(=O)N[C@H](CSCCC(=O)NCc1cccnc1)CC1CCCCC1`, the Kd on Cytochrome P450 3A4 [1] was 10 µM. The K at Cytochrome P450 3A4 [2] is 4 s⁻¹. Besides, the deltaTm at Cytochrome P450 3A4 [3] was -2 °C. The IC50 on Cytochrome P450 3A4 [4] is 30 µM.
Consider `CC(C)(C)OC(=O)NCCCCCC(=O)NCc1cccnc1`, for which the K on Cytochrome P450 3A4 [2] was found to be 20 s⁻¹. The deltaTm on Cytochrome P450 3A4 [3] is -0.2 °C. The IC50 on Cytochrome P450 3A4 [4] came to 75 µM.
As to `NCCc1cccnc1`, the Kd at Cytochrome P450 3A4 [1] came out at 2500 µM. In addition, the K at Cytochrome P450 3A4 [2] amounted to 0.6 s⁻¹. For the same molecule, at Cytochrome P450 3A4 [3], the deltaTm was -0.1 °C. Besides, the IC50 on Cytochrome P450 3A4 [4] was 5000 µM.
